A value given as a limit tells only on which side of the number the result lay.

Experimental findings from ChEMBL document CHEMBL5154665, “Design, synthesis, biochemical evaluation, radiolabeling and in vivo imaging with high affinity class-IIa histone deacetylase inhibitor for molecular imaging and targeted therapy” (Eur J Med Chem, 2022) are described below.

A short description of test [1]: Inhibition of HDAC class 2a in human HT-29 cells using Boc-Lys-TFA as substrate incubated for 3 hrs by microplate reader assay. Type of test: cell-based. The note with it: HT-29, 3 h.
Test [2] concerns the target Class 1 histone deacetylase (Homo sapiens, UniProt Q13547+O15379+Q92769+Q9BY41). The experiment in a line: Inhibition of HDAC class 1 in human HT-29 cells using Boc-Lys-Ac as substrate incubated for 3 hrs by microplate reader assay. Type of test: cell-based.
Test [3] is described as follows: Inhibition of HDAC class 2b in human HT-29 cells using Boc-Lys-Ac as substrate incubated for 3 hrs by microplate reader assay. Type of test: cell-based. The note with it: HT-29, 3 h.
Another test has as its target Histone deacetylase 4 (Homo sapiens, UniProt P56524). The experiment in a line: Inhibition of recombinant human HDAC4 using fluorogenic substrate by fluorescence microplate reader assay. The method, boiled down: (§1)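 Recombinant human HDAC isoforms were tested at 9 inhibitor dilutions in commercial fluorogenic enzyme kits, per the manufacturer's protocol. For class IIa enzymes, deacetylation of a TFA-lysine substrate lets trypsin release a fluorophore, read on a microplate reader. IC50 came from a nonlinear fit of % HDAC activity inhibition against compound concentration.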

A further test concerns the target Histone deacetylase 5 (Homo sapiens, UniProt Q9UQL6). Description: Inhibition of recombinant human HDAC5 using fluorogenic substrate by fluorescence microplate reader assay. A digest of the protocol: as §1
The target in a further test is Histone deacetylase 9 (Homo sapiens, UniProt Q9UKV0). The experiment in a line: Inhibition of recombinant human HDAC9 using fluorogenic substrate by fluorescence microplate reader assay. A digest of the protocol:
as §1

In test [4] the target is T1, Polyamine deacetylase HDAC10 (Homo sapiens, UniProt Q969S8).
T1 sequence (Q969S8 whole entry): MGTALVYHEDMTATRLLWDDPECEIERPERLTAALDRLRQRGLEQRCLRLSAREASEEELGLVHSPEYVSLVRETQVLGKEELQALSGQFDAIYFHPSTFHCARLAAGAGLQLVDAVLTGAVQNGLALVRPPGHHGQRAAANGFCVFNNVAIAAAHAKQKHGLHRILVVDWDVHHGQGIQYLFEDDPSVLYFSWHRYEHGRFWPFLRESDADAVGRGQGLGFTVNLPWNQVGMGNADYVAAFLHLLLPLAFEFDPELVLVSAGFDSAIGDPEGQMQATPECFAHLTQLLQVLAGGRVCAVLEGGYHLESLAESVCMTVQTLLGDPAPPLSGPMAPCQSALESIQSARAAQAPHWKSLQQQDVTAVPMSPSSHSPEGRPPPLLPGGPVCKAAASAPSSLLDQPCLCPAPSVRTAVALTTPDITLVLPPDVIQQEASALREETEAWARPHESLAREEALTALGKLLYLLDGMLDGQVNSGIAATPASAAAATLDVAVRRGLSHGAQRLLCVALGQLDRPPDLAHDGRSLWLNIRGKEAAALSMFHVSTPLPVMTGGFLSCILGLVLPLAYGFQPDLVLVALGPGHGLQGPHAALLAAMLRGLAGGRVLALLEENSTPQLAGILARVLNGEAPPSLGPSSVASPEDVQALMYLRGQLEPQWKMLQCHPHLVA
Description: Inhibition of recombinant human HDAC10 using fluorogenic substrate by fluorescence microplate reader assay. A digest of the protocol:
as §1

The next test has as its target T2, Histone deacetylase 11 (Homo sapiens, UniProt Q96DB2).
T2 sequence (Q96DB2 whole entry): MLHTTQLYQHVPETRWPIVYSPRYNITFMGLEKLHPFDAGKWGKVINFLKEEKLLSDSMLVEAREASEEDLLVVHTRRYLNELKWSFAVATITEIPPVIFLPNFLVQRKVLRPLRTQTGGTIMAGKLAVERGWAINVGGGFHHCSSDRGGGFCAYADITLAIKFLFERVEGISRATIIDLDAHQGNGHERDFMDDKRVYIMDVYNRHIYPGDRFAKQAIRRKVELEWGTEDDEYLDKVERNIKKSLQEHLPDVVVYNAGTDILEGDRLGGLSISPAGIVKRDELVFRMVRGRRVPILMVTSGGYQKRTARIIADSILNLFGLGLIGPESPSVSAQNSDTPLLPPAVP
Description: Inhibition of recombinant human HDAC11 using fluorogenic substrate by fluorescence microplate reader assay. The method, boiled down: as §1

Another test has as its target Histone deacetylase 1 (Homo sapiens, UniProt Q13547). Description: Inhibition of recombinant human HDAC1 using fluorogenic substrate by fluorescence microplate reader assay. The method, boiled down:
as §1

Another test concerns the target Histone deacetylase 2 (Homo sapiens, UniProt Q92769). The experiment in a line: Inhibition of recombinant human HDAC2 using fluorogenic substrate by fluorescence microplate reader assay. The method, boiled down:
as §1

A further test addresses Histone deacetylase 3 (Homo sapiens, UniProt O15379). The experiment in a line: Inhibition of recombinant human HDAC3 using fluorogenic substrate by fluorescence microplate reader assay. A digest of the protocol:
as §1

Test [5] concerns the target T3, Protein deacetylase HDAC6 (Homo sapiens, UniProt Q9UBN7).
T3 sequence (Q9UBN7 whole entry): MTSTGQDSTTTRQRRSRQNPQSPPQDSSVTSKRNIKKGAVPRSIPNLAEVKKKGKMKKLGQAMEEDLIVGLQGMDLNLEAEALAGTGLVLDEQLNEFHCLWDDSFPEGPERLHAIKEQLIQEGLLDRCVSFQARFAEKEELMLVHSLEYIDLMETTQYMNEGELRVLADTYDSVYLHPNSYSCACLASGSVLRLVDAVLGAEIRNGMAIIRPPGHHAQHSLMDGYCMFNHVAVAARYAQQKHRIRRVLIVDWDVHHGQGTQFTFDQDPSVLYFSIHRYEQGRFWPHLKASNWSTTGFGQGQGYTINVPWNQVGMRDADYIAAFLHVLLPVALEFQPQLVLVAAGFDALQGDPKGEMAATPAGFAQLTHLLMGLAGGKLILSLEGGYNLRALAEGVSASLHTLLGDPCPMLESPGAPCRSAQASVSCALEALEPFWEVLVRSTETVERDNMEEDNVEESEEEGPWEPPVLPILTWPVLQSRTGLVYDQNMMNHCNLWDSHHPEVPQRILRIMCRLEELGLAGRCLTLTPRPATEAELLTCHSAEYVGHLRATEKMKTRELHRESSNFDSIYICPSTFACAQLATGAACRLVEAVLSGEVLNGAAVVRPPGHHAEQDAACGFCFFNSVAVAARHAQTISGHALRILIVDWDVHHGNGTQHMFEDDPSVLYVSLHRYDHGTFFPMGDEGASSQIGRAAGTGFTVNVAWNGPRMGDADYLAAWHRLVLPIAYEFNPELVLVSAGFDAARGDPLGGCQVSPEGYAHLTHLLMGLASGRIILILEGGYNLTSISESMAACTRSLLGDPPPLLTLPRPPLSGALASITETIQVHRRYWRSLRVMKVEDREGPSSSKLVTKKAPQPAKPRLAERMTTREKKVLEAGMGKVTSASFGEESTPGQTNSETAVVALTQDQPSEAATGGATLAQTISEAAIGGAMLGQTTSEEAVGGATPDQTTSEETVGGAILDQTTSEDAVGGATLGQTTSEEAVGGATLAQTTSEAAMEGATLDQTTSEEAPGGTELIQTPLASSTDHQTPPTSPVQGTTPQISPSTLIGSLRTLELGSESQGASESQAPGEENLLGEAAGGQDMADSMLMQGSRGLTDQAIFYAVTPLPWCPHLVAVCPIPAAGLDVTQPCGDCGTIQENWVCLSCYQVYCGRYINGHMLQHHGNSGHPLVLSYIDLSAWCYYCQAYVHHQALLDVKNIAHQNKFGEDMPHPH
Description: Inhibition of recombinant human HDAC6 using fluorogenic substrate by fluorescence microplate reader assay. The method, boiled down: as §1

The next test has as its target T4, Histone deacetylase 8 (Homo sapiens, UniProt Q9BY41).
T4 sequence (Q9BY41 whole entry): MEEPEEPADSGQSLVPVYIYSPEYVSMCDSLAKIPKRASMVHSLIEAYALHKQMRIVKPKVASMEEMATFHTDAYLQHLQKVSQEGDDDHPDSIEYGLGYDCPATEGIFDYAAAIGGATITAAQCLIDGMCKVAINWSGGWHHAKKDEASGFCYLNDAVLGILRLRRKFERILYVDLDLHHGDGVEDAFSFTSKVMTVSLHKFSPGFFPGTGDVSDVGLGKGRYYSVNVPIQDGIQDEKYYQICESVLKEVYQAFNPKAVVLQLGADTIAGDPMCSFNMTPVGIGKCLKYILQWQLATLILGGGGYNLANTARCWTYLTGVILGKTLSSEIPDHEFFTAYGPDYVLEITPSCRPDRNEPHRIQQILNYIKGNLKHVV
Description: Inhibition of recombinant human HDAC8 using fluorogenic substrate by fluorescence microplate reader assay. A digest of the protocol: as §1

Sequence of Histone deacetylase 2 (Q92769 whole entry): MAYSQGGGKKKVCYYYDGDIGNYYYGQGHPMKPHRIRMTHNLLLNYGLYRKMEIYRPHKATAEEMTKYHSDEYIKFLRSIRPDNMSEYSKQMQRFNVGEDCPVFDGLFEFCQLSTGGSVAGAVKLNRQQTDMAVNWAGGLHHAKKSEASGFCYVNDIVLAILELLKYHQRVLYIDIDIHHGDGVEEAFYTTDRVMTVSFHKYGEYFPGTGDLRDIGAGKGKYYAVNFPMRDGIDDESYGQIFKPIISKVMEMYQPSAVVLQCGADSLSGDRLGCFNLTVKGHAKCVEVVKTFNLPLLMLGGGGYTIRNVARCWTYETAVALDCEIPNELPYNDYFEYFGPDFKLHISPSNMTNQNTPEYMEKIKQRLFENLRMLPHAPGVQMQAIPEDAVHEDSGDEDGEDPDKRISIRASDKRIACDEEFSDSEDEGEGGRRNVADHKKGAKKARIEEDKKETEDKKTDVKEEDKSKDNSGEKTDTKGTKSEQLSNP
Sequence of Histone deacetylase 9 (Q9UKV0 whole entry): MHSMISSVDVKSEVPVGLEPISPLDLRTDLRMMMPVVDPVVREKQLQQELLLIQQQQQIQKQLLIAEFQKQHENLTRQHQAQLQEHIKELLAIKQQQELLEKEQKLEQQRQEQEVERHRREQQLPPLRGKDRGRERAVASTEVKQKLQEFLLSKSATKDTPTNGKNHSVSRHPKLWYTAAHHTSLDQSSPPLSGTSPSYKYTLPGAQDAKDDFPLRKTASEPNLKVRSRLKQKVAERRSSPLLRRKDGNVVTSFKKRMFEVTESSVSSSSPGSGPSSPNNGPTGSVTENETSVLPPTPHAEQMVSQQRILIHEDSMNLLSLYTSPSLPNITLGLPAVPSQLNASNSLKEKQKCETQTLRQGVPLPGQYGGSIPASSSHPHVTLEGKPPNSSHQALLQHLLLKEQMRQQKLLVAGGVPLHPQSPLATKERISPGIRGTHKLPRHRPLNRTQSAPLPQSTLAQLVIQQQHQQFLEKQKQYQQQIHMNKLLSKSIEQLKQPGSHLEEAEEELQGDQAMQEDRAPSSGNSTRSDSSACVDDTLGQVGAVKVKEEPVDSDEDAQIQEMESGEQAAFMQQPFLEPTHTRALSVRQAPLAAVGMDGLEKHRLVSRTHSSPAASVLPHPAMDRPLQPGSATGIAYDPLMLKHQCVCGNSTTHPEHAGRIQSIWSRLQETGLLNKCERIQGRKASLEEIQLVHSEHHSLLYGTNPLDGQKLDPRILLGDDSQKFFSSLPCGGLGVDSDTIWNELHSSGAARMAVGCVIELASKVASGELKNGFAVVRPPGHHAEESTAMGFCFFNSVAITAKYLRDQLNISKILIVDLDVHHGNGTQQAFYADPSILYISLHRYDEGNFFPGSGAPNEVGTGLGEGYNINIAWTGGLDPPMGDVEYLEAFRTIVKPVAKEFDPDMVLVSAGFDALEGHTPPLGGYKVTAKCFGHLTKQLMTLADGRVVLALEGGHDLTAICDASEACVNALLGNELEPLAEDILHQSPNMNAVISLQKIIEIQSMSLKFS
Sequence of Histone deacetylase 1 (Q13547 whole entry): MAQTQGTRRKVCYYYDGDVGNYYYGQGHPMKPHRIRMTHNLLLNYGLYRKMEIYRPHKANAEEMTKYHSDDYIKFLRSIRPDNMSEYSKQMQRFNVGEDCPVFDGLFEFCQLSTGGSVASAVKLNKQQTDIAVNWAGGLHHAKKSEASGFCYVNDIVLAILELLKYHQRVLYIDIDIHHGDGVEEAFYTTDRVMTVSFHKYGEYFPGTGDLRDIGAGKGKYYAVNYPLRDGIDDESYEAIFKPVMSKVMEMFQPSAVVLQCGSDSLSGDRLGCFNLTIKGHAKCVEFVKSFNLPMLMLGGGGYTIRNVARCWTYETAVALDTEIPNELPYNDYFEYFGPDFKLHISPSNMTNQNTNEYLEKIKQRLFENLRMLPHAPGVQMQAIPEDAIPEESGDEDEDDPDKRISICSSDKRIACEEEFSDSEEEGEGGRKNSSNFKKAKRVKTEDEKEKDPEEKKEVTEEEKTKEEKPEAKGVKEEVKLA
Sequence of Histone deacetylase 5 (Q9UQL6 whole entry): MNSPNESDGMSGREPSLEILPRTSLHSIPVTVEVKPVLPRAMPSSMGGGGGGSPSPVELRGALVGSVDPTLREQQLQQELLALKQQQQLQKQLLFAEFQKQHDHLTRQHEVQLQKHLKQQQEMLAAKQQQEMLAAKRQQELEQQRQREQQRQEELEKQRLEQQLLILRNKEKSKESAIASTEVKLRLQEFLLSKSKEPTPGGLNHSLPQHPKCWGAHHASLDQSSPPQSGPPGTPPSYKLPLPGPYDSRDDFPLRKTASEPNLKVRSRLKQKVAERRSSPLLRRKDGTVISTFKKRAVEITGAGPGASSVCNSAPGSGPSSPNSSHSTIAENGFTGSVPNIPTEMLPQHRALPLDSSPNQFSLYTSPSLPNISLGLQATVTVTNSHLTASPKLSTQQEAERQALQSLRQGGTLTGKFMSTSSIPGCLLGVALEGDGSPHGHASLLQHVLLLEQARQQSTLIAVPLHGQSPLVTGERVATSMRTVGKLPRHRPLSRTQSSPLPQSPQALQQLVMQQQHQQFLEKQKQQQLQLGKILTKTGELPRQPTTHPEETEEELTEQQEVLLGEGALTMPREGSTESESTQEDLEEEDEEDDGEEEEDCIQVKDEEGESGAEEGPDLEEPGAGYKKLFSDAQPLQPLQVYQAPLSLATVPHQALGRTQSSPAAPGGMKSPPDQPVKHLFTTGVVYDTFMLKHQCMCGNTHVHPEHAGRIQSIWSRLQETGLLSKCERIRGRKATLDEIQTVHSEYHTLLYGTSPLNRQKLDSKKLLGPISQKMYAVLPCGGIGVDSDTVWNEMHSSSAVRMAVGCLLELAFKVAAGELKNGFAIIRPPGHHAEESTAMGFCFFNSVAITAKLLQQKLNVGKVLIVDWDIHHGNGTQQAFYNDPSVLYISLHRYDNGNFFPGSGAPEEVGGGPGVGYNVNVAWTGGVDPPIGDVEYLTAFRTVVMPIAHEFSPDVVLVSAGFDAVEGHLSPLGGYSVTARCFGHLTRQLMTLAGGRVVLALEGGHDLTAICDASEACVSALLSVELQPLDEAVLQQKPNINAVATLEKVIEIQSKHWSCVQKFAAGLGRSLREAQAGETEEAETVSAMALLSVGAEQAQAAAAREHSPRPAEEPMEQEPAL
Sequence of Histone deacetylase 3 (O15379 whole entry): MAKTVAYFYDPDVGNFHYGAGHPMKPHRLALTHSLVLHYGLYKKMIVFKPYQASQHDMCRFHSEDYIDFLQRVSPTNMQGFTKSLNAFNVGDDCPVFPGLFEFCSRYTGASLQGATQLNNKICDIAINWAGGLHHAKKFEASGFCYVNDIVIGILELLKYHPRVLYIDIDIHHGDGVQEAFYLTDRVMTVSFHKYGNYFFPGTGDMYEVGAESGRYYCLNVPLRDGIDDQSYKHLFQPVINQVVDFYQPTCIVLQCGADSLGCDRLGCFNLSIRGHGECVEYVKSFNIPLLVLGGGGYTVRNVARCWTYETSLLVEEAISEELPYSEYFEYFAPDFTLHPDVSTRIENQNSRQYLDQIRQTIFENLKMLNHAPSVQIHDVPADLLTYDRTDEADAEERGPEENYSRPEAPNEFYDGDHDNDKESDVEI
Sequence of Histone deacetylase 4 (P56524 whole entry, canonical isoform): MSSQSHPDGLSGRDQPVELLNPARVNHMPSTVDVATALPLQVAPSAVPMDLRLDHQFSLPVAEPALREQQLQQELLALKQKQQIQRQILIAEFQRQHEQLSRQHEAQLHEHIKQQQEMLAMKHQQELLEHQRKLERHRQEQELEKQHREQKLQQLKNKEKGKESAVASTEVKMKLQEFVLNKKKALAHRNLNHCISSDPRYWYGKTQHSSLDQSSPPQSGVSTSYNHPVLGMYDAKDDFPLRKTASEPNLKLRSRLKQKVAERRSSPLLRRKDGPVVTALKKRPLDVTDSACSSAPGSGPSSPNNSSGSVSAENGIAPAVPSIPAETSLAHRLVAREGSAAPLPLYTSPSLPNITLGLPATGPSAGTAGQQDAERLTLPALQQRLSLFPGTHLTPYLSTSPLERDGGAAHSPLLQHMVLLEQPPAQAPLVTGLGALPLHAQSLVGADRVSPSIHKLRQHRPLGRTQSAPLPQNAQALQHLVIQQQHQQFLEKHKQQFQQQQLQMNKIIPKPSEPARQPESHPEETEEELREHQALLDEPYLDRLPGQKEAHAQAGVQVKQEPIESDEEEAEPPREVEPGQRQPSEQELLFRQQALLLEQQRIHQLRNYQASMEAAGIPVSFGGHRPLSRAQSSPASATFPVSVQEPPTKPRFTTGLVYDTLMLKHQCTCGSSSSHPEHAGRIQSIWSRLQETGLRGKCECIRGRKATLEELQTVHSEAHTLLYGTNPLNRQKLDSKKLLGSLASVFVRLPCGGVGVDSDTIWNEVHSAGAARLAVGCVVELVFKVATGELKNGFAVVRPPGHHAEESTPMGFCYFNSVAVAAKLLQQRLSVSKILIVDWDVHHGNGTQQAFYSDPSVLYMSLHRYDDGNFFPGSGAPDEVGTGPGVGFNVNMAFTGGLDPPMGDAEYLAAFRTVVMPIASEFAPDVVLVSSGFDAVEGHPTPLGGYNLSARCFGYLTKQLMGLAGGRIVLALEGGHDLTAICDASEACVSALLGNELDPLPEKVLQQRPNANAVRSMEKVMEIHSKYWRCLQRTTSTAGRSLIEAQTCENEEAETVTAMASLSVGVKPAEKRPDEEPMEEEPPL

The term IC50 denotes the concentration at which inhibition is half-maximal. Regarding `C[C@H](CN(C)Cc1ccccc1)NC(=O)c1ccc(-c2noc(C(F)(F)Br)n2)cc1`, the IC50 in test [1], in [2] and in [3] was over 5000 nM throughout.

In the case of `C[C@H](CN(C)Cc1ccccc1)NC(=O)c1ccc(-c2noc(C(F)(F)F)n2)cc1`, the IC50 in test [1] was 46 nM; in test [2] it was over 15000 nM; in test [3], over 15000 nM; on Histone deacetylase 4, 0.08 nM; at Histone deacetylase 5, 1.2 nM; at Histone deacetylase 9, 0.9 nM. Moreover, the IC50 (in test [4]; on Histone deacetylase 11; on Histone deacetylase 1; at Histone deacetylase 2; at Histone deacetylase 3; in [5]) was over 600 nM each time. Besides, the IC50 at Histone deacetylase 8 was over 600 nM.

Regarding `C[C@H](CN(C)Cc1ccccc1)NC(=O)c1cccc(-c2noc(C(F)(F)F)n2)c1`, the IC50 in [1], in [2] and in [3] was over 50000 nM throughout.

Take `CC(CN(C)Cc1ccccc1)NC(=O)c1ccc(-c2noc(C(F)(F)F)n2)cc1` (stereo unspecified): the figures for the IC50 in test [1], in test [2] and in test [3] were 395 nM, over 50000 nM and over 50000 nM, respectively.

Turning to `CN(Cc1ccccc1)C(=O)C(C)(C)CNC(=O)c1cccc(-c2noc(C(F)(F)F)n2)c1`, the IC50 in [1], in test [2] and in test [3] was over 50000 nM throughout.

As for `C[C@H](CN(C)Cc1ccc(F)cc1)NC(=O)c1ccc(-c2noc(C(F)(F)F)n2)cc1`, the IC50 in test [1] is 59 nM; in test [2], over 15000 nM; in test [3], over 15000 nM.

For `CC(C)(CNC(=O)c1ccc(-c2noc(C(F)(F)F)n2)cc1)c1coc(-c2ccccc2)n1`, the IC50 in test [1] is over 5000 nM; in [2], over 15000 nM; in [3], over 15000 nM.

For the compound `COC[C@@H](NC(=O)c1ccc(-c2noc(C(F)(F)F)n2)nc1)C(=O)NCc1ccccc1`, the IC50 was 1710 nM in [1], over 15000 nM in [2] and over 15000 nM in [3].

Turning to `CN(Cc1ccccc1)C(=O)CCNC(=O)c1cccc(-c2noc(C(F)(F)F)n2)c1`, the IC50 in [1], in test [2] and in test [3] was over 50000 nM throughout.

Regarding `CN(Cc1ccccc1)C(=O)CCNC(=O)c1ccc(-c2noc(C(F)(F)F)n2)cc1`, the IC50 in test [1] is 905 nM; in [2], over 15000 nM; in test [3] it was over 15000 nM.

Turning to `C[C@@H](NC(=O)c1ccc(-c2noc(C(F)(F)F)n2)cc1)C(=O)NCc1ccccc1`, the IC50 in [1] was 953 nM; in test [2], over 15000 nM; in test [3], over 15000 nM.

Regarding `CC(C)(CNC(=O)c1ccc(-c2noc(C(F)(F)F)n2)cc1)C(=O)NCc1ccccc1`, the IC50 in test [1] was 768 nM; in test [2], over 15000 nM; in [3] it was over 15000 nM.

`CN(Cc1ccccc1)C(=O)C(C)(C)CNC(=O)c1ccc(-c2noc(C(F)(F)F)n2)cc1`: the values for the IC50 in [1], in [2] and in test [3] were 933 nM, over 15000 nM and over 15000 nM, respectively.

With `C[C@H](CN(C)Cc1ccccc1)NC(=O)c1ccc(-c2noc(C(F)(F)F)n2)nc1`, the figures for the IC50 in [1], in test [2] and in test [3] were 147 nM, over 50000 nM and over 50000 nM, respectively.

Regarding `COC[C@@H](NC(=O)c1ccc(-c2noc(C(F)(F)F)n2)cc1)C(=O)NCc1ccccc1`, the IC50 in test [1] was 537 nM; in test [2], over 15000 nM; in test [3] it was over 15000 nM.

Regarding `C[C@H](CN(C)Cc1ccccc1)NC(=O)c1ccc(-c2noc(C(F)(F)Cl)n2)cc1`, the IC50 in [1], in test [2] and in [3] was over 2000 nM in each case.

As to `COC[C@@H](NC(=O)c1ccc(-c2noc(C(F)(F)F)n2)cc1)C(=O)NCc1ccc(F)cc1`, the values for the IC50 in [1], in test [2] and in test [3] were 233 nM, over 15000 nM and over 15000 nM, respectively.
